Assay results as given in ChEMBL document CHEMBL1125710, “Structure/activity and molecular modeling studies of the lophotoxin family of irreversible nicotinic receptor antagonists” (J Med Chem, 1991).
Where “and” joins values, the source holds several entries; their conditions need not be identical. Equal entries are not always repeated. Calls of active or inactive are those of the source. No cut-off for these calls is given here.

biological target: T1, Acetylcholine receptor (Torpedo californica, UniProt P02710+P02712+P02714+P02718); experiment: In vitro ability to inhibit the binding of [125I]alpha-bungarotoxin to Nicotinic acetylcholine receptor on membranes prepared from the electric organs of Torpedo californica; type: tissue-based, Tetronarce californica, Electric organ; details: not given
T1 sequence (P02710 whole entry): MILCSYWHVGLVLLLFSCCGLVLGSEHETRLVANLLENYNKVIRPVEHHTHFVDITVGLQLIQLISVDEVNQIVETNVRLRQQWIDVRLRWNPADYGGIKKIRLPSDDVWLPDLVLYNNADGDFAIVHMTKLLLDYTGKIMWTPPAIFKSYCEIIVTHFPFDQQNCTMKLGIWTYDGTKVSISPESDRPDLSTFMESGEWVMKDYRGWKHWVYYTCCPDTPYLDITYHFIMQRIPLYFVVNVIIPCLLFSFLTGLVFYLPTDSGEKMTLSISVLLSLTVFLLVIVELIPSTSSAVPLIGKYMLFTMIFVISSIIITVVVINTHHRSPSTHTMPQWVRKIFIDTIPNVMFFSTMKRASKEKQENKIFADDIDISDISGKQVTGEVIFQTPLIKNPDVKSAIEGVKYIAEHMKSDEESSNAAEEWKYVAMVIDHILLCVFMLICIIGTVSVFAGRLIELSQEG
T1 sequence (P02712 whole entry): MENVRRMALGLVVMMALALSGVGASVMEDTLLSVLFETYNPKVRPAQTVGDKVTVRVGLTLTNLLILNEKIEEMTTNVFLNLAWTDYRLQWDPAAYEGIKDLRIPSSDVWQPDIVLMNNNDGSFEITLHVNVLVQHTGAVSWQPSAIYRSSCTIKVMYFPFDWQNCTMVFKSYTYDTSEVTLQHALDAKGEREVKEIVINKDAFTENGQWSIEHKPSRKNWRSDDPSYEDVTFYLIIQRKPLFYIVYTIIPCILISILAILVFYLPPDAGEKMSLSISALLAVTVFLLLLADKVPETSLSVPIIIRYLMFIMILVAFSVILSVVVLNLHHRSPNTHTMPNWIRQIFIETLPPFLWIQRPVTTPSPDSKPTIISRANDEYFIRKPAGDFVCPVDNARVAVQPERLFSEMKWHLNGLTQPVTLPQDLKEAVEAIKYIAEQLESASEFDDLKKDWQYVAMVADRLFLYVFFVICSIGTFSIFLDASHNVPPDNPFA
T1 sequence (P02718 whole entry): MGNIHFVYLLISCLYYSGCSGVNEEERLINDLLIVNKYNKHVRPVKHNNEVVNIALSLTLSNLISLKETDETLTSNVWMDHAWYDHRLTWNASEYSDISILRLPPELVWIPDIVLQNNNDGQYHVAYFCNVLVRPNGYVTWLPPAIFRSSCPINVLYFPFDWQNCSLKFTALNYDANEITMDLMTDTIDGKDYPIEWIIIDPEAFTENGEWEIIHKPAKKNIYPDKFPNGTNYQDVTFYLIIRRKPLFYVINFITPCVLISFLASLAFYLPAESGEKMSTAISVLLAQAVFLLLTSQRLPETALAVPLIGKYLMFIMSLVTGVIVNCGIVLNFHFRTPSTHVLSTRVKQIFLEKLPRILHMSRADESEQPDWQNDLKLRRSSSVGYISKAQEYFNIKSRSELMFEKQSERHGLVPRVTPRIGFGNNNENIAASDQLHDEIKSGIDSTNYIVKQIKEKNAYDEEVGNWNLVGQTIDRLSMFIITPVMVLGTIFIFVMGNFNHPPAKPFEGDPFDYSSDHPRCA
T1 sequence (P02714 whole entry): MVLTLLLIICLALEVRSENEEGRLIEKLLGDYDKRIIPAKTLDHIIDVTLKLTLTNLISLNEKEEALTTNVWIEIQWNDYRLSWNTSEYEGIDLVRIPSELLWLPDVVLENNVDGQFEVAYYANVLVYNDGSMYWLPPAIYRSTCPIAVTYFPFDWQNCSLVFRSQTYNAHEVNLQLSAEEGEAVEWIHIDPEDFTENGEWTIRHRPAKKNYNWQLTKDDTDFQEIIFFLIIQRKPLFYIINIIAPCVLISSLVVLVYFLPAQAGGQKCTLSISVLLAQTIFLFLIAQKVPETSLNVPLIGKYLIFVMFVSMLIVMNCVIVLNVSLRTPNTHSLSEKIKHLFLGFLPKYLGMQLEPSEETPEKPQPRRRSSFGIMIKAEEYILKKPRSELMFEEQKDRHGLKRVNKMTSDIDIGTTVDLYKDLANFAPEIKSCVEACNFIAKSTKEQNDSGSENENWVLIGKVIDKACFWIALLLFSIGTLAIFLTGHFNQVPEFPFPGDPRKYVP
Outline: (§1)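 Torpedo californica electric-organ membranes (ca. 1.0 pmol α-toxin sites) in 10 mM sodium phosphate pH 7.4 with 1.0 mM EDTA and 1.0 mM EGTA. Analogue in DMSO reacted 2 or 16 h at 23 °C, then 2-5-fold molar excess [125I]-α-bungarotoxin for 60 min. Duplicate aliquots filtered on DE81, washed, gamma-counted. Apparent EC50 is 50% inhibition of specific binding.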

Q: With `C=C(C=O)[C@H]1C[C@H](OC(C)=O)[C@@]23O[C@@H]2[C@@H](C[C@]2(C)O[C@H]2C2=CC(C)=C(O2)[C@@H]1OC(C)=O)OC3=O` as the compound, how does the EC50 read?
A: 2.88 µM and 9.33 µM

biological target: T1, Acetylcholine receptor; experiment: In vitro inhibition of [125I]alpha-bungarotoxin binding to nicotinic acetylcholine receptor of Torpedo californica electric organ membranes; type: tissue-based, Tetronarce californica; details: not given; outline: as §1

Q: Which EC50 does the source give for `C=C(C(=O)OC)[C@H]1C[C@H](OC(C)=O)C2=C[C@@H](C[C@]3(C)O[C@H]3C3=CC(C)=C(O3)[C@@H]1OC(C)=O)OC2=O` here?
A: 7.41 µM

Q: Which EC50 does the source give for `C=C(CO)[C@H]1C[C@H](OC(C)=O)[C@@]23O[C@@H]2[C@@H](CC2(C)O[C@H]2C2=CC(C)=C(O2)[C@@H]1O)OC3=O` (single isomer, unassigned) here?
A: 81.3 µM

Q: Which EC50 does the source give for `C=C(CO)[C@H]1C[C@H](O)[C@@]23O[C@@H]2[C@@H](C[C@]2(C)O[C@H]2C2=CC(C)=C(O2)[C@@H]1OC(C)=O)OC3=O` here?
A: 25.7 µM

Q: Which EC50 does the source give for `CC(=O)O[C@H]1C[C@H](C2(C)CO2)[C@@H](OC(C)=O)C2=C(C)C=C(O2)[C@@H]2O[C@@]2(C)C[C@@H]2C=C1C(=O)O2` (stereo partly drawn) here?
A: 12 µM

Q: Which EC50 does the source give for `C=C(C)[C@@H]1CC2=C(C=O)C=C(O2)[C@@H]2O[C@@]2(C)C[C@@H]2C=C(C(=O)O2)[C@@H](OC(C)=O)C1` [DEOXYLOPHOTOXIN] here?
A: 115 µM

Q: `C=C(C)[C@@H]1CC2=C(C(=O)OC)C=C(O2)[C@@H]2O[C@@]2(C)C[C@@H]2C=C(C(=O)O2)[C@@H](OC(C)=O)C1` [ACETOXYPUKALIDE] was tested. Which EC50 did it give?
A: 91.2 µM

Q: How did the EC50 turn out when `C=C(C)[C@@H]1CC2=C(C(=O)OC)C=C(O2)[C@@H]2O[C@@]2(C)C[C@H]2OC(=O)[C@@]3(O[C@H]23)[C@@H](OC(C)=O)C1` was run?
A: 126 µM

Q: How did the EC50 turn out when `CC(=O)O[C@H]1C[C@H](C2(C)CO2)[C@@H](OC(C)=O)C2=C(C)C=C(O2)[C@@H]2O[C@@]2(C)C[C@H]2OC(=O)[C@@]13O[C@H]23` (stereo partly drawn) was run?
A: 25.1 µM

Q: Which EC50 does the source give for `C=C(CO)[C@H]1C[C@H](OC(C)=O)[C@@]23O[C@@H]2[C@@H](C[C@]2(C)O[C@H]2C2=CC(C)=C(O2)[C@@H]1OC(C)=O)OC3=O` here?
A: 2.09 µM

Q: `C=C(C)[C@H]1C[C@H](OC(C)=O)C2=C[C@@H](C[C@]3(C)O[C@H]3C3=CC(C)=C(O3)[C@@H]1OC(C)=O)OC2=O` was tested. Which EC50 did it give?
A: 14.5 µM

Q: Which EC50 does the source give for `C=C(C=O)[C@@H]1CC2=C(C(=O)OC)C=C(O2)[C@@H]2O[C@@]2(C)C[C@H]2OC(=O)[C@@]3(O[C@H]23)[C@@H](OC(C)=O)C1` here?
A: 105 µM

Q: `C=C(C)[C@@H]1CC2=C(CO)C=C(O2)[C@@H]2O[C@@]2(C)C[C@H]2OC(=O)[C@@]3(O[C@H]23)[C@@H](OC(C)=O)C1` was tested. Which EC50 did it give?
A: 44.7 µM

biological target: T1, Acetylcholine receptor; experiment: In vitro ability to inhibit the binding of [125I]-alpha-bungarotoxin to nicotinic acetylcholine receptor on membranes prepared from the electric organs of Torpedo californica; type: tissue-based, Tetronarce californica, Electric organ; details: not given; outline: as §1

Q: `COc1cc2c3cc1Oc1cc(ccc1O)C[C@@H]1c4c(cc(OC)c(O)c4Oc4ccc(cc4)C[C@@H]3N(C)CC2)CC[N+]1(C)C` was tested. Which EC50 did it give?
A: 3200 µM

biological target: Acetylcholine receptor (Torpedo californica) (UniProt P02710+P02712+P02718+P02714); experiment: In vitro ability to inhibit the binding of [125I]alpha-bungarotoxin to nicotinic acetylcholine receptor on membranes prepared from the electric organs of Torpedo californica; Not active; details: Tetronarce californica; outline: as §1

Q: With `C=C(C)[C@H]1CCC2=C[C@@H](C[C@]3(C)O[C@H]3C3=CC(C=O)=C(C1)O3)OC2=O` as the compound, how does the “Log EC50” value read?
A: inactive

Q: Which “Log EC50” value does the source give for `C=C(CO)[C@H]1C[C@H](O)[C@@]23O[C@@H]2[C@@H](CC2(C)O[C@H]2C2=CC(C)=C(O2)[C@@H]1OC(C)=O)OC3O` (single isomer, unassigned) here?
A: inactive

Q: With `C=C(C)[C@H]1CCC2=C[C@@H](C/C(C)=C/C3=CC(C(=O)OC)=C(C1)O3)OC2=O` as the compound, how does the “Log EC50” value read?
A: inactive

Q: For `COC(=O)c1cc2oc1C[C@@H](C(C)C)CCC1C[C@@H](C[C@](C)(O)C2)OC1=O`, which “Log EC50” value is on record?
A: inactive

Q: For `C=C(C)[C@H]1CCC2=C[C@@H](C[C@]3(C)O[C@H]3C3=CC(C(=O)OC)=C(C1)O3)OC2=O`, which “Log EC50” value is on record?
A: inactive

Q: `C=C(C)[C@H]1CC2O[C@@](O)(/C(C)=C\C(=O)/C=C(/C)C[C@H]3OC(=O)[C@@]24O[C@H]34)[C@@H]1OC(C)=O` was tested. Which “Log EC50” value did it give?
A: inactive

Q: With `C=C(CO)[C@H]1C[C@H](OC(C)=O)[C@@]23O[C@@H]2[C@@H](CC2(C)O[C@H]2C2=CC(C)=C(O2)[C@@H]1OC(C)=O)OC3O` (single isomer, unassigned) as the compound, how does the “Log EC50” value read?
A: inactive

Q: With `C=C(C(=O)OC)[C@H]1CC2O[C@@](O)(/C(C)=C\C(=O)/C=C(/C)C[C@H]3OC(=O)[C@@]24O[C@H]34)[C@@H]1OC(C)=O` as the compound, how does the “Log EC50” value read?
A: inactive

Q: `C=C(C)[C@H]1C[C@H](OC(C)=O)[C@@]23O[C@@H]2[C@@H](C[C@](C)(O)/C=C2/C=C(C=O)C(OCC)(C1)O2)OC3=O` was tested. Which “Log EC50” value did it give?
A: inactive
